# The source made the active and inactive calls. The calls are words filed in the database; no cut-off is given here.
# Columns and labels:
# Epidermophyton floccosum [1] = assay: Antifungal activity against Epidermophyton floccosum (Hartz) Langeron and Milochevitch CBS 358.93 assessed as growth inhibition at 20 ug/ml measured on day 7 by sabouraud dextrose agar diffusion method relative to control; format: functional; settings: (Hartz) Langeron and Milochevitch CBS 358.93, 168 h, read-out: GI
# Outline: (§1)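 Dermatophyte strains kept on Sabouraud dextrose agar slants. Mycelium disks (10 mm) from a stationary-phase culture grown at 26 ± 1 °C on cellophane over SDA to log phase, then moved onto SDA containing compound added from DMSO stock at 45 °C (final DMSO 0.1%; DMSO-only controls). Colony diameter measured daily for 7 days. % inhibition = (dex − dex')/dex × 100. Three replicates per concentration; mean of three independent experiments.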
# Trichophyton rubrum [2] = assay: Antifungal activity against Trichophyton rubrum (Castellani) Sabouraud IHME 4321 assessed as growth inhibition at 20 ug/ml measured on day 7 by sabouraud dextrose agar diffusion method relative to control; format: functional; settings: (Castellani) Sabouraud IHME 4321, 168 h, read-out: GI; outline: as §1
# Trichophyton tonsurans [3] = assay: Antifungal activity against Trichophyton tonsurans Malmsten CBS 483.76 assessed as growth inhibition at 20 ug/ml measured on day 7 by sabouraud dextrose agar diffusion method relative to control; format: functional; settings: Malmsten CBS 483.76, 168 h, read-out: GI; outline: as §1
# Trichophyton violaceum [4] = assay: Antifungal activity against Trichophyton violaceum Malmsten CBS 459.61 assessed as growth inhibition at 20 ug/ml measured on day 7 by sabouraud dextrose agar diffusion method relative to control; format: functional; settings: Malmsten CBS 459.61, 168 h, read-out: GI; outline: as §1
# [5] = system: Trichophyton mentagrophytes; assay: Antifungal activity against Trichophyton mentagrophytes (Robin) Blanchard CBS 160.66 assessed as growth inhibition at 20 ug/ml measured on day 7 by sabouraud dextrose agar diffusion method relative to control; format: functional; settings: (Robin) Blanchard CBS 160.66, 168 h, read-out: GI; outline: as §1
# Nannizzia gypsea [6] = assay: Antifungal activity against Microsporum gypseum (Bodin) Guiart and Grigorakis IHME 3999 assessed as growth inhibition at 20 ug/ml measured on day 7 by sabouraud dextrose agar diffusion method relative to control; format: functional; outline: as §1
# Paraphyton cookei [7] = assay: Antifungal activity against Nannizzia cajetani Ajello CBS 495.70 assessed as growth inhibition at 20 ug/ml measured on day 7 by sabouraud dextrose agar diffusion method relative to control; format: functional; settings: Ajello CBS 495.70, 168 h, read-out: GI; outline: as §1
# [8] = Antifungal activity against Microsporum canis Bodin CBS 4727 assessed as growth inhibition at 20 ug/ml measured on day 7 by sabouraud dextrose agar diffusion method relative to control; format: functional; outline: as §1
# Nannizzia gypsea [9] = assay: Antifungal activity against Nannizzia gypsea (Bodin) Guiart et Grigoraki CBS 286.63 assessed as growth inhibition at 20 ug/ml measured on day 7 by sabouraud dextrose agar diffusion method relative to control; format: functional; outline: as §1
# Epidermophyton floccosum [10] = assay: Antifungal activity against Epidermophyton floccosum (Hartz) Langeron and Milochevitch CBS 358.93 assessed as growth inhibition at 100 ug/ml measured on day 7 by sabouraud dextrose agar diffusion method relative to control; format: functional; settings: (Hartz) Langeron and Milochevitch CBS 358.93, 168 h, read-out: GI; outline: as §1
# Trichophyton rubrum [11] = assay: Antifungal activity against Trichophyton rubrum (Castellani) Sabouraud IHME 4321 assessed as growth inhibition at 100 ug/ml measured on day 7 by sabouraud dextrose agar diffusion method relative to control; format: functional; settings: (Castellani) Sabouraud IHME 4321, 168 h, read-out: GI; outline: as §1
# Trichophyton tonsurans [12] = assay: Antifungal activity against Trichophyton tonsurans Malmsten CBS 483.76 assessed as growth inhibition at 100 ug/ml measured on day 7 by sabouraud dextrose agar diffusion method relative to control; format: functional; settings: Malmsten CBS 483.76, 168 h, read-out: GI; outline: as §1
# Trichophyton violaceum [13] = assay: Antifungal activity against Trichophyton violaceum Malmsten CBS 459.61 assessed as growth inhibition at 100 ug/ml measured on day 7 by sabouraud dextrose agar diffusion method relative to control; format: functional; settings: Malmsten CBS 459.61, 168 h, read-out: GI; outline: as §1
# [14] = system: Trichophyton mentagrophytes; assay: Antifungal activity against Trichophyton mentagrophytes (Robin) Blanchard CBS 160.66 assessed as growth inhibition at 100 ug/ml measured on day 7 by sabouraud dextrose agar diffusion method relative to control; format: functional; settings: (Robin) Blanchard CBS 160.66, 168 h, read-out: GI; outline: as §1
# Nannizzia gypsea [15] = assay: Antifungal activity against Microsporum gypseum (Bodin) Guiart and Grigorakis IHME 3999 assessed as growth inhibition at 100 ug/ml measured on day 7 by sabouraud dextrose agar diffusion method relative to control; format: functional; settings: (Bodin) Guiart and Grigorakis IHME 3999, 168 h, read-out: GI; outline: as §1
# Paraphyton cookei [16] = assay: Antifungal activity against Nannizzia cajetani Ajello CBS 495.70 assessed as growth inhibition at 100 ug/ml measured on day 7 by sabouraud dextrose agar diffusion method relative to control; format: functional; settings: Ajello CBS 495.70, 168 h, read-out: GI; outline: as §1
# [17] = Antifungal activity against Microsporum canis Bodin CBS 4727 assessed as growth inhibition at 100 ug/ml measured on day 7 by sabouraud dextrose agar diffusion method relative to control; format: functional; outline: as §1
# Nannizzia gypsea [18] = assay: Antifungal activity against Nannizzia gypsea (Bodin) Guiart et Grigoraki CBS 286.63 assessed as growth inhibition at 100 ug/ml measured on day 7 by sabouraud dextrose agar diffusion method relative to control; format: functional; outline: as §1
# [19] = biological target: Nuclear factor NF-kappa-B complex (Homo sapiens) (UniProt Q00653+P19838+Q04206); assay: Inhibition of NF-kappaB (unknown origin)/32P-labeled oligonucleotide interaction at 0.1 to 10 mM after 20 mins by electrophoretic mobility shift assay; format: protein-complex assay
# Outline: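 Probe was a double-stranded 32P-labelled oligonucleotide (0.25 ng) in buffer of 10% glycerol, 0.05% NP-40, 10 mM Tris-HCl pH 7.5, 50 mM NaCl, 0.5 mM DTT and 10 mM MgCl2. Compound and probe were bound for 20 min at room temperature, then recombinant NF-kappaB p50 was added for a further 20 min. Samples were run on 6% polyacrylamide in 0.25× TBE at 200 V.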
# K562 [20] = assay: Induction of apoptosis in human K562 cells assessed as live cells at 500 uM after 3 days by Annexin-V staining-based assay (reference value: 87.33%); format: functional
# K562 [21] = assay: Induction of apoptosis in human K562 cells assessed as live cells at 1000 uM after 3 days by Annexin-V staining-based assay (reference value: 87.33%); format: functional
# K562 [22] = assay: Induction of apoptosis in human K562 cells assessed as live cells at 5 uM after 3 days by Annexin-V staining-based assay (reference value: 87.33%); format: functional
# K562 [23] = assay: Induction of apoptosis in human K562 cells assessed as live cells at 10 uM after 3 days by Annexin-V staining-based assay (reference value: 87.33%); format: functional
# K562 [24] = assay: Induction of apoptosis in human K562 cells assessed as early apoptotic cells at 500 uM after 3 days by Annexin-V staining-based assay (reference value: 5.41%); format: functional
# K562 [25] = assay: Induction of apoptosis in human K562 cells assessed as early apoptotic cells at 1000 uM after 3 days by Annexin-V staining-based assay (reference value: 5.41%); format: functional
# K562 [26] = assay: Induction of apoptosis in human K562 cells assessed as early apoptotic cells at 5 uM after 3 days by Annexin-V staining-based assay (reference value: 5.41%); format: functional
# K562 [27] = assay: Induction of apoptosis in human K562 cells assessed as early apoptotic cells at 10 uM after 3 days by Annexin-V staining-based assay (reference value: 5.41%); format: functional
# K562 [28] = assay: Induction of apoptosis in human K562 cells assessed as late apoptotic cells at 500 uM after 3 days by Annexin-V staining-based assay (reference value: 5.96%); format: functional
# K562 [29] = assay: Induction of apoptosis in human K562 cells assessed as late apoptotic cells at 1000 uM after 3 days by Annexin-V staining-based assay (reference value: 5.96%); format: functional
# K562 [30] = assay: Induction of apoptosis in human K562 cells assessed as late apoptotic cells at 5 uM after 3 days by Annexin-V staining-based assay (reference value: 5.96%); format: functional
# K562 [31] = assay: Induction of apoptosis in human K562 cells assessed as late apoptotic cells at 10 uM after 3 days by Annexin-V staining-based assay (reference value: 5.96%); format: functional
# K562 [32] = assay: Induction of apoptosis in human K562 cells assessed as dead cells at 500 uM after 3 days by Annexin-V staining-based assay (reference value: 1.29%); format: functional
# K562 [33] = assay: Induction of apoptosis in human K562 cells assessed as dead cells at 1000 uM after 3 days by Annexin-V staining-based assay (reference value: 1.29%); format: functional
# K562 [34] = assay: Induction of apoptosis in human K562 cells assessed as dead cells at 5 uM after 3 days by Annexin-V staining-based assay (reference value: 1.29%); format: functional
# K562 [35] = assay: Induction of apoptosis in human K562 cells assessed as dead cells at 10 uM after 3 days by Annexin-V staining-based assay (reference value: 1.29%); format: functional
# K562 [36] = assay: Induction of apoptosis in human K562 cells assessed as apoptotic cells at 500 uM after 3 days by Annexin-V staining-based assay (reference value: 11.37%); format: functional
# K562 [37] = assay: Induction of apoptosis in human K562 cells assessed as apoptotic cells at 1000 uM after 3 days by Annexin-V staining-based assay (reference value: 11.37%); format: functional
# K562 [38] = assay: Induction of apoptosis in human K562 cells assessed as apoptotic cells at 5 uM after 3 days by Annexin-V staining-based assay (reference value: 11.37%); format: functional
# K562 [39] = assay: Induction of apoptosis in human K562 cells assessed as apoptotic cells at 10 uM after 3 days by Annexin-V staining-based assay (reference value: 11.37%); format: functional
# [40] = Antioxidant activity assessed as superoxide anion radical scavenging by photochemiluminescence method relative to trolox; format: physicochemical
# Outline: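 Superoxide was generated photochemically from luminol under UV light (351 nm). Lag time (water-soluble, ACW) or integrated light emission over 180 s (lipid-soluble, ACL) was compared with a Trolox standard curve. Samples were centrifuged 5 min at 16000 g and diluted 1:40 in water (ACW) or methanol (ACL). Triplicate determinations.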
# [41] = Antioxidant activity assessed as inhibition of AAPH-induced peroxyl radical generation by oxygen radical absorbance capacity assay relative to trolox; format: physicochemical
# Outline: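 Run at 37 °C and pH 7.4 with fluorescein (85 nM) as the probe and AAPH as the peroxyl radical source. Compounds were dissolved fresh in PBS. Fluorescence read at ex 485/em 538 nm every 5 min for up to 30 min after AAPH addition. Net area under the decay curve (blank minus sample) was calibrated against Trolox at 10–50 μM and given as Trolox equivalents.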
# [42] = Antioxidant activity assessed as superoxide anion radical scavenging by photochemiluminescence method relative to trolox using formulation containing O/W; format: physicochemical
# K562 [43] = assay: Antiproliferative activity against human K562 cells assessed as cell number after 3 days by Coulter counter; settings: K562, 72 h
# Sequence of Nuclear factor NF-kappa-B complex (Homo sapiens) (P19838 whole entry, looked up): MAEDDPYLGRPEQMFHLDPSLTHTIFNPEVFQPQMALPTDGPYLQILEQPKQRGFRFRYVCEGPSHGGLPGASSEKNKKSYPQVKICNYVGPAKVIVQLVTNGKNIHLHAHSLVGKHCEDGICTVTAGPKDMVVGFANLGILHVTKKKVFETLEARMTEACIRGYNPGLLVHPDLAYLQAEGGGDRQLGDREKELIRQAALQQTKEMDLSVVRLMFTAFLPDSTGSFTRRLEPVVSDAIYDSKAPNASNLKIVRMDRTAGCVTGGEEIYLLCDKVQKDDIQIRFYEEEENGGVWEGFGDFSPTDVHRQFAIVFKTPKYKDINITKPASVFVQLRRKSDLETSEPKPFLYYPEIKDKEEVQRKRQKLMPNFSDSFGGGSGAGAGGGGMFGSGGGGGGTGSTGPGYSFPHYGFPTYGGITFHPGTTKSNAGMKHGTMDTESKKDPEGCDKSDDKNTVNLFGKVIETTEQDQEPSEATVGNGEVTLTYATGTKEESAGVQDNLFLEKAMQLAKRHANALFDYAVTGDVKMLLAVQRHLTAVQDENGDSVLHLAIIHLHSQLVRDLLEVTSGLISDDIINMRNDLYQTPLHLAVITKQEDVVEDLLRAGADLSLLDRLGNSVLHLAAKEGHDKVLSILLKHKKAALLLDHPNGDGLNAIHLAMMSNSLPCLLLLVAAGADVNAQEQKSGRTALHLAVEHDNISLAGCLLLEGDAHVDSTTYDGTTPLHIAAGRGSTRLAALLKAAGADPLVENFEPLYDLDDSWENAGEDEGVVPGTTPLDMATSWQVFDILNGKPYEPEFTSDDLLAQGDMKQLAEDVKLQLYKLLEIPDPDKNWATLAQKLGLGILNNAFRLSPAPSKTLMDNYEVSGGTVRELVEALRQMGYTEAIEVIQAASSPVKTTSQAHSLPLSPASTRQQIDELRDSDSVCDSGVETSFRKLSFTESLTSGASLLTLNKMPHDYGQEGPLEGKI
# Sequence of Nuclear factor NF-kappa-B complex (Homo sapiens) (Q00653 whole entry, looked up): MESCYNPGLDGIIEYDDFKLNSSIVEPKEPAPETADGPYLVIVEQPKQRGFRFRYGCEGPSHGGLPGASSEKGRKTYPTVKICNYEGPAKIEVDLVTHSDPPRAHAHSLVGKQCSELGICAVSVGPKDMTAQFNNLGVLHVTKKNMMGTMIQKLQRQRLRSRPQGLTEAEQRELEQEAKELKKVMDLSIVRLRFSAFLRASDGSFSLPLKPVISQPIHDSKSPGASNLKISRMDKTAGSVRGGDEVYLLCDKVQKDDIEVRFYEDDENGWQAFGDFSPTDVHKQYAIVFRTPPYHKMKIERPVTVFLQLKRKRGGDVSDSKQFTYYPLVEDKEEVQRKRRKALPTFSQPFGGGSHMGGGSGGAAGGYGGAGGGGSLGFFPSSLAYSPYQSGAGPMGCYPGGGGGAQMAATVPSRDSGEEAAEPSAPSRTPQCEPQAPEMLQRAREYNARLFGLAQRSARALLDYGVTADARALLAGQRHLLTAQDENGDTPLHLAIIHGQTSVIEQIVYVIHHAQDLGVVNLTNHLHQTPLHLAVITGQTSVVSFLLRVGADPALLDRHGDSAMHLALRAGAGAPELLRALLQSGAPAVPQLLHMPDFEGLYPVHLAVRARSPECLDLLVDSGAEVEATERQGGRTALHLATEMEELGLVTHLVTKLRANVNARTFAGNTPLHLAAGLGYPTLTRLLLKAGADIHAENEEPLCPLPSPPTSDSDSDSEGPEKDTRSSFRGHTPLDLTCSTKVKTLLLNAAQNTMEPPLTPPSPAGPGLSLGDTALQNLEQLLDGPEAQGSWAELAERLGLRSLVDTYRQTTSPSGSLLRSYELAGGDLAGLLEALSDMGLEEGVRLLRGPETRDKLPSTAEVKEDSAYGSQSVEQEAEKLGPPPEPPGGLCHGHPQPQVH
# Sequence of Nuclear factor NF-kappa-B complex (Homo sapiens) (Q04206 whole entry, looked up): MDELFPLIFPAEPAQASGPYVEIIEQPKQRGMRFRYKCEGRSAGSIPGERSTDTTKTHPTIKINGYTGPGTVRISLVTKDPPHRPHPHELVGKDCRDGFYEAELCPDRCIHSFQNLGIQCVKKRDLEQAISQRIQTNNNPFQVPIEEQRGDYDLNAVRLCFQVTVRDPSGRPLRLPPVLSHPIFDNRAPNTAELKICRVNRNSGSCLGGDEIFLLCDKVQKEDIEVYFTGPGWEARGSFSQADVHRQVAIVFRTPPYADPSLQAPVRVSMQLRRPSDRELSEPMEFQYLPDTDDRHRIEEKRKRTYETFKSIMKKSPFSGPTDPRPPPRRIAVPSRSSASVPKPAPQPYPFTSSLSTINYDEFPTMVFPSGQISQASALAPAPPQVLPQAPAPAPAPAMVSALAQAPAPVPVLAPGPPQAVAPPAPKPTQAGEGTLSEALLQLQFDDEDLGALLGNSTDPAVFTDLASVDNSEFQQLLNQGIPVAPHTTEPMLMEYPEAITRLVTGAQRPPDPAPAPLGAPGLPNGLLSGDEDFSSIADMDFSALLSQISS
smiles,measurement,setting,value
C[C@@H]1O[C@@H](OC[C@H]2O[C@@H](Oc3c(-c4ccc(O)c(O)c4)oc4cc(O)cc(O)c4c3=O)[C@H](O)[C@@H](O)[C@@H]2O)[C@H](O)[C@H](O)[C@H]1O [RUTIN],inhibition of growth at 20 µg/mL,Epidermophyton floccosum [1],1.9%
same,inhibition of growth at 20 µg/mL,Trichophyton rubrum [2],6.1%
same,inhibition of growth at 20 µg/mL,Trichophyton tonsurans [3],0%
same,inhibition of growth at 20 µg/mL,Trichophyton violaceum [4],2.1%
same,inhibition of growth at 20 µg/mL,[5],0%
same,growth inhibition (GI),Nannizzia gypsea [6],inactive
same,inhibition of growth at 20 µg/mL,Paraphyton cookei [7],3.3%
same,growth inhibition (GI),[8],inactive
same,growth inhibition (GI),Nannizzia gypsea [9],inactive
same,inhibition of growth at 100 µg/mL,Epidermophyton floccosum [10],2.2%
same,inhibition of growth at 100 µg/mL,Trichophyton rubrum [11],9.9%
same,inhibition of growth at 100 µg/mL,Trichophyton tonsurans [12],2.8%
same,inhibition of growth at 100 µg/mL,Trichophyton violaceum [13],4.2%
same,inhibition of growth at 100 µg/mL,[14],3.3%
same,inhibition of growth at 100 µg/mL,Nannizzia gypsea [15],4.1%
same,inhibition of growth at 100 µg/mL,Paraphyton cookei [16],12.3%
same,growth inhibition (GI),[17],inactive
same,growth inhibition (GI),Nannizzia gypsea [18],inactive
same,inhibition,[19],Active
same,Activity,K562 [20],88.15%
same,Activity,K562 [21],84.85%
same,Activity,K562 [22],inactive
same,Activity,K562 [23],inactive
same,Activity,K562 [24],9.15%
same,Activity,K562 [25],8.6%
same,Activity,K562 [26],inactive
same,Activity,K562 [27],inactive
same,Activity,K562 [28],4.05%
same,Activity,K562 [29],6.15%
same,Activity,K562 [30],inactive
same,Activity,K562 [31],inactive
same,Activity,K562 [32],0.65%
same,Activity,K562 [33],0.4%
same,Activity,K562 [34],inactive
same,Activity,K562 [35],inactive
same,Activity,K562 [36],13.2%
same,Activity,K562 [37],14.75%
same,Activity,K562 [38],inactive
same,Activity,K562 [39],inactive
same,Activity,[40],1883.08 µmol/g
same,Activity,[41],10708.06 µmol/g
same,Activity,[42],5.04 µmol/g
same,IC50,K562 [43],897 µM

# — ChEMBL document CHEMBL3352456, “Design, synthesis and biological activity of a novel Rutin analogue with improved lipid soluble properties” (Bioorg Med Chem, 2015)
